# Assay results as given in ChEMBL document CHEMBL1156300, “Identification of pyridazino[4,5-b]indolizines as selective PDE4B inhibitors” (Bioorg Med Chem Lett, 2010).
# Tests used:
# [1] = Selectivity ratio Ki for PDE4D4 to Ki for PDE4B3
# Outline: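 Ki ratio, PDE4D over PDE4B, from [3H]-rolipram displacement in CHO lysates expressing PDE4D4 or PDE4B3 (2.5 nM radioligand, 30 °C for 1 h, Cheng–Prusoff Ki).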
# [2] = target: T1, 3',5'-cyclic-AMP phosphodiesterase 4B (Homo sapiens, UniProt Q07343); assay: Displacement of [methyl-3H]rolipram from PDE4B3 expressed in CHO cells after 1 hr by scintillation counting; format: cell-based
# T1 sequence (Q07343 whole entry): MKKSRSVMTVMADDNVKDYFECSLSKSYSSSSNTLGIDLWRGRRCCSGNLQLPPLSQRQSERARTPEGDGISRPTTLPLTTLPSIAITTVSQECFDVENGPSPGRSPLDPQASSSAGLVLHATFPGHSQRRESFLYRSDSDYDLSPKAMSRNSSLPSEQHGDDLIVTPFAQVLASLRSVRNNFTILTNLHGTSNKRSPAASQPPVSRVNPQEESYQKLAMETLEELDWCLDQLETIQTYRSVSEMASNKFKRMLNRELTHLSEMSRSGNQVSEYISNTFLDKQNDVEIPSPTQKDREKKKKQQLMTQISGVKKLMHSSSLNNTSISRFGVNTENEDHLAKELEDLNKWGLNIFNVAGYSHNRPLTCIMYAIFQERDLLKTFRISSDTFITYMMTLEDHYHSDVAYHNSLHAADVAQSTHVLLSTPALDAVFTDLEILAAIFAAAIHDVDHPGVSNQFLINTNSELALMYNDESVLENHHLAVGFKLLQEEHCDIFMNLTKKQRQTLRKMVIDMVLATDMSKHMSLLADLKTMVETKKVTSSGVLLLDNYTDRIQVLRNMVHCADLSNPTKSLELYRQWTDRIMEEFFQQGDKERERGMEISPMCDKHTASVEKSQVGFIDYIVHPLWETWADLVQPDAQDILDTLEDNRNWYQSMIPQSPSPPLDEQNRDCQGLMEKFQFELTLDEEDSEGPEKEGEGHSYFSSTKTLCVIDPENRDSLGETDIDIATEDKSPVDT
# [3] = target: T2, 3',5'-cyclic-AMP phosphodiesterase 4D (Homo sapiens, UniProt Q08499); assay: Displacement of [methyl-3H]rolipram from PDE4D4 expressed in CHO cells after 1 hr by scintillation counting; format: cell-based
# T2 sequence (Q08499 whole entry): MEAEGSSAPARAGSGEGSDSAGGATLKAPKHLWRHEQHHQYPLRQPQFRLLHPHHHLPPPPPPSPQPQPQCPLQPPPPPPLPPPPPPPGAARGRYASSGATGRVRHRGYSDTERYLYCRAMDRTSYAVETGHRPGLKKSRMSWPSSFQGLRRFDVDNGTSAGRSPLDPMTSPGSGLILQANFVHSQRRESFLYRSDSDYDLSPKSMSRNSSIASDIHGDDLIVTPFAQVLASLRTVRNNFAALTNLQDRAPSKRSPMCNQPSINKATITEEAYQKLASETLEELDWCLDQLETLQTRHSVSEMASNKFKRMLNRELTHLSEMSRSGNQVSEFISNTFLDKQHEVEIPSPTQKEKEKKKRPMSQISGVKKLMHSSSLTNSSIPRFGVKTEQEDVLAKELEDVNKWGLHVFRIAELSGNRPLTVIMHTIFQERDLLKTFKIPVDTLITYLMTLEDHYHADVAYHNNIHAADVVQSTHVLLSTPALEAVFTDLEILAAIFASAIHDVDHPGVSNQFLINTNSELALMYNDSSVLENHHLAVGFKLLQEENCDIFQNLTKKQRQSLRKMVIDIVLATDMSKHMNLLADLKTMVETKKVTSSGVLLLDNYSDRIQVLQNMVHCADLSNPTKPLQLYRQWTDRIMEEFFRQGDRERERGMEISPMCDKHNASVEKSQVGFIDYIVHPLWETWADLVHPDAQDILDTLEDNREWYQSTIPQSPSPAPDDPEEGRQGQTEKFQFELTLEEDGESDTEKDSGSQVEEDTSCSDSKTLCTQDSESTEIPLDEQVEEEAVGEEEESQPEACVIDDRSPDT
# [4] = target: T1, 3',5'-cyclic-AMP phosphodiesterase 4B; assay: Inhibition of PDE4B3 expressed in CHO cells assessed as isoproterenol-induced [125I]cAMP accumulation after 15 mins by scintillation counting; format: cell-based
# [5] = target: T2, 3',5'-cyclic-AMP phosphodiesterase 4D; assay: Inhibition of PDE4D4 expressed in CHO cells assessed as isoproterenol-induced [125I]cAMP accumulation after 15 mins by scintillation counting; format: cell-based
# [6] = Selectivity ratio of IC50 for PDE4A to IC50 for PDE4B3
# [7] = Inhibition of PDE1
# [8] = target: Voltage-gated inwardly rectifying potassium channel KCNH2 (Homo sapiens, UniProt Q12809); assay: Inhibition of human ERG
# Sequence of Voltage-gated inwardly rectifying potassium channel KCNH2 (Q12809 whole entry): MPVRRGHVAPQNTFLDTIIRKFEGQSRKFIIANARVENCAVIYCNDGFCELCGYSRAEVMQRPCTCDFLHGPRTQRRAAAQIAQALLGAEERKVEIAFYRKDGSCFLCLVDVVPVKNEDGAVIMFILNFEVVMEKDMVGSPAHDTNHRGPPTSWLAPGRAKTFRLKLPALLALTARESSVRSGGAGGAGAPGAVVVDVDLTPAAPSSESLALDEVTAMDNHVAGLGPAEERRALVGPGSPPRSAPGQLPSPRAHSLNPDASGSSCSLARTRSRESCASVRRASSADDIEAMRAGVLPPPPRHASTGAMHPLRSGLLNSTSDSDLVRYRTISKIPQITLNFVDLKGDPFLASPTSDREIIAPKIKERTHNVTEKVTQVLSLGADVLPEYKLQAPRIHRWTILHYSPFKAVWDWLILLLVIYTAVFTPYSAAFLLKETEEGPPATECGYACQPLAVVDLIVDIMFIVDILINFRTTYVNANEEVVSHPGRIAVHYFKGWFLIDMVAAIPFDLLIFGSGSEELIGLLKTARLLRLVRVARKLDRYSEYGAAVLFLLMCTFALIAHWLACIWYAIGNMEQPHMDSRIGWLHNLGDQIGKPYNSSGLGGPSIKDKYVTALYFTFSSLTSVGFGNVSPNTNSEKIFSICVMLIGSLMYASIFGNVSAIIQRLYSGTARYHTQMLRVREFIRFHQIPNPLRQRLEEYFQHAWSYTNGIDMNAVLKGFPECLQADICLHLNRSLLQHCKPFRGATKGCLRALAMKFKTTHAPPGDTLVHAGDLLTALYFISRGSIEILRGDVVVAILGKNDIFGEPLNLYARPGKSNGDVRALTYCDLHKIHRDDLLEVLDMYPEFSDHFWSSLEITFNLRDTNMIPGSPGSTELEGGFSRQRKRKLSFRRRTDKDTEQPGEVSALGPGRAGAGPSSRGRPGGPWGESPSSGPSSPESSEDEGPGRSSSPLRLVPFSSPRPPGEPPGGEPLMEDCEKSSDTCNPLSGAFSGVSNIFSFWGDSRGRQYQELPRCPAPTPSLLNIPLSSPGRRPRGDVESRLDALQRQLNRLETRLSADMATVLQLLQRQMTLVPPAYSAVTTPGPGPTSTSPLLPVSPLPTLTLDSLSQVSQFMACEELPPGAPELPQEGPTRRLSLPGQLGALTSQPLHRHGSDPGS
# [9] = Inhibition of PDE6
# [10] = Inhibition of PDE2
# [11] = Selectivity ratio of IC50 for PDE4C to IC50 for PDE4B3
# [12] = Inhibition of PDE5
# [13] = Inhibition of PDE3
SMILES,Ratio Ki [1],Ki [2] [µM],Ki [3] [µM],further results
Cc1cc2c(NCCCN3CCN(C(=O)c4ccno4)CC3)nnc(-c3cccc([N+](=O)[O-])c3)c2n1C,> 20,5.08,> 100,–
Cc1cc2c(NCCCN3CCN(C(=O)c4ccnnc4)CC3)nnc(-c3cccc([N+](=O)[O-])c3)c2n1C,12,4.44,51.2,–
N#Cc1cccc(-c2nnc(NCCCN3CCN(c4ncccn4)CC3)c3cc4ccccn4c23)c1,3,1.03,3.35,–
CCC(=O)N1CCN(CCCNc2nnc(-c3cccc(F)c3)c3c2cc2ccccn23)CC1,> 20,4.9,> 100,–
Fc1cccc(-c2nnc(NCCCN3CCN(c4ncccn4)CC3)c3cc4ccccn4c23)c1,29,2.7,83,–
Cc1cc2c(NCCCN3CCN(C(=O)c4csnn4)CC3)nnc(-c3cccc([N+](=O)[O-])c3)c2n1C,50,0.977,48.6,–
O=C(c1ccccc1)N1CCN(CCCNc2nnc(-c3cccc(F)c3)c3c2cc2ccccn23)CC1,8,2.7,22.2,–
Clc1cccc(-c2nnc(NCCCN3CCN(c4ncccn4)CC3)c3cc4ccccn4c23)c1,7,2.01,14.2,–
Cc1cc2c(NCCCN3CCN(C(=O)c4ncccn4)CC3)nnc(-c3cccc([N+](=O)[O-])c3)c2n1C,> 100,1,> 100,–
Cc1cc2c(NCCCN3CCN(C(=O)c4ccncc4)CC3)nnc(-c3cccc([N+](=O)[O-])c3)c2n1C,> 2,52.2,> 100,–
c1ccc(-c2nnc(NCCCN3CCN(c4ncccn4)CC3)c3cc4ccccn4c23)cc1,23,2.6,59,IC50 [4]: 13.2 µM; IC50 [5]: > 100 µM
Cn1cccc1C(=O)N1CCN(CCCNc2nnc(-c3cccc(F)c3)c3c2cc2ccccn23)CC1,12,5.2,65,–
CC(=O)N1CCN(CCCNc2nnc(-c3cccc(F)c3)c3c2cc2ccccn23)CC1,> 53,1.9,> 100,–
O=C(C1CCCC1)N1CCN(CCCNc2nnc(-c3cccc(F)c3)c3c2cc2ccccn23)CC1,4,14,61,–
Cc1cc2c(NCCCN3CCN(C(=O)c4cccnc4)CC3)nnc(-c3cccc([N+](=O)[O-])c3)c2n1C,35,0.432,15.3,–
Brc1cccc(-c2nnc(NCCCN3CCN(c4ncccn4)CC3)c3cc4ccccn4c23)c1,12,1.44,17.5,–
Cc1cccc(-c2nnc(NCCCN3CCN(c4ncccn4)CC3)c3cc4ccccn4c23)c1,13,4.3,54.4,–

# Stronger by Ki [2], values ahead:
Ratio Ki [1],Ki [2] [µM],Ki [3] [µM],SMILES,further results
75,0.241,18,O=C(c1ccccn1)N1CCN(CCCNc2nnc(-c3cccc(F)c3)c3c2cc2ccccn23)CC1,–
11,0.21,2.4,O=[N+]([O-])c1cccc(-c2nnc(NCCCN3CCN(c4ncccn4)CC3)c3cc4ccccn4c23)c1,–
46,0.413,19,O=C(c1cccnc1)N1CCN(CCCNc2nnc(-c3cccc(F)c3)c3c2cc2ccccn23)CC1,–
58,0.077,4.44,Cc1cc2c(NCCCN3CCN(C(=O)c4cnccn4)CC3)nnc(-c3cccc([N+](=O)[O-])c3)c2n1C,–
57,0.222,12.7,Cc1cc2c(NCCCN3CCN(C(=O)c4cncs4)CC3)nnc(-c3cccc([N+](=O)[O-])c3)c2n1C,–
48,0.238,11.5,Cc1cc2c(NCCCN3CCN(C(=O)c4ccccn4)CC3)nnc(-c3cccc([N+](=O)[O-])c3)c2n1C,–
205,0.041,8.37,O=C(c1cnccn1)N1CCN(CCCNc2nnc(-c3ccccc3)c3c2cc2ccccn23)CC1,IC50 [4]: 6.7 µM; IC50 [5]: > 100 µM
26,0.0056,0.147,O=C(c1cnccn1)N1CCN(CCCNc2nnc(-c3cccc([N+](=O)[O-])c3)c3c2cc2ccccn23)CC1,Ratio IC50 [6]: > 5; IC50 [7]: > 10 µM; inhibition (INH) [8]: Active; IC50 [4]: 0.389 µM; IC50 [9]: > 10 µM; IC50 [5]: 4.9 µM; IC50 [10]: > 10 µM; Ratio IC50 [11]: > 5; IC50 [12]: > 10 µM; IC50 [13]: > 10 µM
